Calls of active or inactive are those of the source. No cut-off for these calls is given here.
How the values were obtained:
[1] = Selectivity ratio of IC50 for human MDA-MB-231 cells to IC50 for human EBC1 cells; assay type: ADME, cell-based
How it was run: (§1)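 Both IC50s in each ratio come from one proliferation assay. Cells were seeded and exposed the next day to a range of concentrations for 72 h, then read by SRB or MTT. IC50s were fitted by four-parameter concentration–response, with each concentration at least in triplicate and at least 2 experiments. BaF3/TPR-Met is murine pre-B BaF3 transfected with TPR-MET and puromycin-selected.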

[2] = Selectivity ratio of IC50 for human 786-0 cells to IC50 for human EBC1 cells; assay type: ADME, cell-based; how it was run: as §1
[3] = Antitumor activity against human EBC1 cells xenografted in athymic nude mouse assessed as tumor growth inhibition at 6.25 mg/kg, po bid for 21 days measured twice a week during compound dosing relative to control; assay type: functional; details: EBC-1, po, 504 h, read-out: TGI
How it was run: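 Nude mice bearing s.c. tumours. Cells were first grown s.c. to 700–800 mm³, then 1.5 mm³ fragments were transplanted s.c. into the right flank. Mice were randomised at 100–200 mm³ (n=6 treated, n=12 vehicle) and dosed orally twice daily for 21 days. Caliper measurement twice weekly; TV = length×width²/2. TGI taken on the final day versus vehicle; Student's t test.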

[4] = target: T1, TPR/MET fusion protein (Mus musculus) (UniProt P16056+F6ZDS4); experiment: Inhibition of TPR-MET in mouse BAF3 cells assessed as reduction in ERK phosphorylation at Threonine 202 at 10 nM after 1 hr by Western blot analysis; assay type: cell-based
How it was run: (§2)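 BaF3 stably expressing TPR-MET (puromycin-selected), grown with IL-3-conditioned medium. Treated 1 h at 37 °C, lysed in SDS sample buffer. 10% SDS-PAGE and immunoblot for phospho-c-Met, phospho-ERK1/2, phospho-AKT and totals; ECL detection.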

[5] = target: T2, Hepatocyte growth factor receptor (Homo sapiens, UniProt P08581); experiment: Inhibition of c-Met in human MKN45 cells assessed as reduction in AKT phosphorylation at Serine 473 at 10 nM after 1 hr by Western blot analysis; assay type: cell-based; details: MKN-45
How it was run: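 EBC-1 or MKN45 cells treated with compound 1 h at 37 °C without HGF, then lysed in 1× SDS sample buffer. Lysates run on 10% SDS-PAGE and transferred to nitrocellulose. Probed with antibodies to c-Met, phospho-c-Met, phospho-ERK1/2, phospho-AKT, AKT and GAPDH, then HRP secondary. ECL detection.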

[6] = Selectivity ratio of IC50 for human BGC823 cells to IC50 for human MKN45 cells; assay type: ADME, cell-based; details: bgc-823; how it was run: as §1
[7] = Selectivity ratio of IC50 for human NCI-H358 cells to IC50 for mouse BAF3 cells expressing TPR-MET; assay type: ADME, cell-based; how it was run: as §1
[8] = Selectivity ratio of IC50 for human NCI-H596 cells to IC50 for human MKN45 cells; assay type: ADME, cell-based; details: mkn-45; how it was run: as §1
[9] = Selectivity ratio of IC50 for human U87MG cells to IC50 for mouse BAF3 cells expressing TPR-MET; assay type: ADME, cell-based
[10] = Antiproliferative activity against human SGC7901 cells after 72 hrs by SRB or MTT assay; assay type: functional, cell-based; details: SGC-7901, 72 h
How it was run: (§3)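 Cells seeded, exposed next day to a range of concentrations for 72 h. Growth read by sulforhodamine B or MTT. IC50 from four-parameter concentration-response fit. Each concentration tested at least in triplicate, with at least 2 experiments.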

[11] = Selectivity ratio of IC50 for human 786-0 cells to IC50 for mouse BAF3 cells expressing TPR-MET; assay type: ADME, cell-based; how it was run: as §1
[12] = Antiproliferative activity against human NCI-HCC827 cells after 72 hrs by SRB or MTT assay; assay type: functional, cell-based; details: HCC827, 72 h; how it was run: as §3
[13] = Selectivity ratio of IC50 for human SNU1 cells to IC50 for human EBC1 cells; assay type: ADME, cell-based
[14] = Selectivity ratio of IC50 for human SPCA1 cells to IC50 for mouse BAF3 cells expressing TPR-MET; assay type: ADME, cell-based; details: SPCA1 cells versus BAF3 cells expressing TPR-MET
[15] = target: T1, TPR/MET fusion protein (Mus musculus); experiment: Inhibition of TPR-MET phosphorylation in mouse BAF3 cells at 10 nM after 1 hr by Western blot analysis; assay type: cell-based; how it was run: as §2
[16] = target: Receptor tyrosine-protein kinase erbB-2 (Homo sapiens) (UniProt P04626); experiment: Inhibition of recombinant ERBB2 (unknown origin) using poly (Glu, Tyr) 4:1 as substrate at 1000 nM incubated for 60 mins by ELISA relative to control
How it was run: (§4)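 Recombinant tyrosine kinases assayed on wells precoated with poly(Glu,Tyr)4:1 (20 µg/mL). ATP 10 µmol/L in HEPES pH 7.4 buffer with MgCl2, MnCl2, Na3VO4 and DTT; compound in 1% DMSO, 1% DMSO as control. Reaction 60 min at 37 °C. Phosphotyrosine detected with PY99 and HRP anti-mouse, o-phenylenediamine, A490. Inhibition % relative to control; two experiments.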

[17] = Selectivity ratio of IC50 for human Bel7404 cells to IC50 for human MKN45 cells; assay type: ADME, cell-based; how it was run: as §1
[18] = Selectivity ratio of IC50 for human PANC1 cells to IC50 for human MKN45 cells; assay type: ADME, cell-based; details: panc-1
How it was run: (§5)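 Each cell line was seeded in 96-well plates, then exposed the next day to a range of compound concentrations for 72 h. Growth was read by SRB or MTT assay, and IC50 was fitted by a four-parameter concentration-response curve. Each concentration was run at least in triplicate, in at least 2 experiments. BaF3/TPR-Met are murine pre-B BaF3 cells transfected with TPR-MET cDNA and selected in puromycin.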

[19] = Selectivity ratio of IC50 for human SGC7901 cells to IC50 for mouse BAF3 cells expressing TPR-MET; assay type: ADME, cell-based; how it was run: as §5
[20] = Selectivity ratio of IC50 for human HCT116 cells to IC50 for human EBC1 cells; assay type: ADME, cell-based; details: hct-116; how it was run: as §1
[21] = target: Fibroblast growth factor receptor 1 (Homo sapiens) (UniProt P11362); experiment: Inhibition of recombinant FGFR1 (unknown origin) using poly (Glu, Tyr) 4:1 as substrate at 1000 nM incubated for 60 mins by ELISA relative to control; how it was run: as §4
[22] = Half life in Sprague-Dawley rat at 2 mg/kg, iv administered as single dose; assay type: ADME, organism-based; details: in vivo
How it was run: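 Male Sprague Dawley rats (n=3), single dose. iv 2 mg/kg in 1% DMA/9% Cremophor/90% saline. po 10 mg/kg in 0.5% CMC-Na. Where iv was 10 mg/kg: 10% DMSO/10% Tween 80/80% (40% PEG40); po in that case in 10% DMSO/5% Tween 80/85% saline.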

[23] = target: T2, Hepatocyte growth factor receptor; experiment: Inhibition of c-Met phosphorylation at Tyrosine 1234 in HGF stimulated human U87MG cells at 10 nM after 1 hr by Western blot analysis; assay type: cell-based; details: U-87MG ATCC
How it was run: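 U87MG cells serum-starved 24 h, pretreated with compound 1 h at 37 °C, then stimulated with HGF (100 ng/mL) for 15 min. Lysed in 1× SDS sample buffer, resolved by 10% SDS-PAGE and blotted to nitrocellulose. Probed for phospho-c-Met, phospho-ERK1/2, phospho-AKT and totals, with GAPDH as loading control. ECL detection.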

T1 sequence (F6ZDS4 whole entry partner, the tested form may be a part): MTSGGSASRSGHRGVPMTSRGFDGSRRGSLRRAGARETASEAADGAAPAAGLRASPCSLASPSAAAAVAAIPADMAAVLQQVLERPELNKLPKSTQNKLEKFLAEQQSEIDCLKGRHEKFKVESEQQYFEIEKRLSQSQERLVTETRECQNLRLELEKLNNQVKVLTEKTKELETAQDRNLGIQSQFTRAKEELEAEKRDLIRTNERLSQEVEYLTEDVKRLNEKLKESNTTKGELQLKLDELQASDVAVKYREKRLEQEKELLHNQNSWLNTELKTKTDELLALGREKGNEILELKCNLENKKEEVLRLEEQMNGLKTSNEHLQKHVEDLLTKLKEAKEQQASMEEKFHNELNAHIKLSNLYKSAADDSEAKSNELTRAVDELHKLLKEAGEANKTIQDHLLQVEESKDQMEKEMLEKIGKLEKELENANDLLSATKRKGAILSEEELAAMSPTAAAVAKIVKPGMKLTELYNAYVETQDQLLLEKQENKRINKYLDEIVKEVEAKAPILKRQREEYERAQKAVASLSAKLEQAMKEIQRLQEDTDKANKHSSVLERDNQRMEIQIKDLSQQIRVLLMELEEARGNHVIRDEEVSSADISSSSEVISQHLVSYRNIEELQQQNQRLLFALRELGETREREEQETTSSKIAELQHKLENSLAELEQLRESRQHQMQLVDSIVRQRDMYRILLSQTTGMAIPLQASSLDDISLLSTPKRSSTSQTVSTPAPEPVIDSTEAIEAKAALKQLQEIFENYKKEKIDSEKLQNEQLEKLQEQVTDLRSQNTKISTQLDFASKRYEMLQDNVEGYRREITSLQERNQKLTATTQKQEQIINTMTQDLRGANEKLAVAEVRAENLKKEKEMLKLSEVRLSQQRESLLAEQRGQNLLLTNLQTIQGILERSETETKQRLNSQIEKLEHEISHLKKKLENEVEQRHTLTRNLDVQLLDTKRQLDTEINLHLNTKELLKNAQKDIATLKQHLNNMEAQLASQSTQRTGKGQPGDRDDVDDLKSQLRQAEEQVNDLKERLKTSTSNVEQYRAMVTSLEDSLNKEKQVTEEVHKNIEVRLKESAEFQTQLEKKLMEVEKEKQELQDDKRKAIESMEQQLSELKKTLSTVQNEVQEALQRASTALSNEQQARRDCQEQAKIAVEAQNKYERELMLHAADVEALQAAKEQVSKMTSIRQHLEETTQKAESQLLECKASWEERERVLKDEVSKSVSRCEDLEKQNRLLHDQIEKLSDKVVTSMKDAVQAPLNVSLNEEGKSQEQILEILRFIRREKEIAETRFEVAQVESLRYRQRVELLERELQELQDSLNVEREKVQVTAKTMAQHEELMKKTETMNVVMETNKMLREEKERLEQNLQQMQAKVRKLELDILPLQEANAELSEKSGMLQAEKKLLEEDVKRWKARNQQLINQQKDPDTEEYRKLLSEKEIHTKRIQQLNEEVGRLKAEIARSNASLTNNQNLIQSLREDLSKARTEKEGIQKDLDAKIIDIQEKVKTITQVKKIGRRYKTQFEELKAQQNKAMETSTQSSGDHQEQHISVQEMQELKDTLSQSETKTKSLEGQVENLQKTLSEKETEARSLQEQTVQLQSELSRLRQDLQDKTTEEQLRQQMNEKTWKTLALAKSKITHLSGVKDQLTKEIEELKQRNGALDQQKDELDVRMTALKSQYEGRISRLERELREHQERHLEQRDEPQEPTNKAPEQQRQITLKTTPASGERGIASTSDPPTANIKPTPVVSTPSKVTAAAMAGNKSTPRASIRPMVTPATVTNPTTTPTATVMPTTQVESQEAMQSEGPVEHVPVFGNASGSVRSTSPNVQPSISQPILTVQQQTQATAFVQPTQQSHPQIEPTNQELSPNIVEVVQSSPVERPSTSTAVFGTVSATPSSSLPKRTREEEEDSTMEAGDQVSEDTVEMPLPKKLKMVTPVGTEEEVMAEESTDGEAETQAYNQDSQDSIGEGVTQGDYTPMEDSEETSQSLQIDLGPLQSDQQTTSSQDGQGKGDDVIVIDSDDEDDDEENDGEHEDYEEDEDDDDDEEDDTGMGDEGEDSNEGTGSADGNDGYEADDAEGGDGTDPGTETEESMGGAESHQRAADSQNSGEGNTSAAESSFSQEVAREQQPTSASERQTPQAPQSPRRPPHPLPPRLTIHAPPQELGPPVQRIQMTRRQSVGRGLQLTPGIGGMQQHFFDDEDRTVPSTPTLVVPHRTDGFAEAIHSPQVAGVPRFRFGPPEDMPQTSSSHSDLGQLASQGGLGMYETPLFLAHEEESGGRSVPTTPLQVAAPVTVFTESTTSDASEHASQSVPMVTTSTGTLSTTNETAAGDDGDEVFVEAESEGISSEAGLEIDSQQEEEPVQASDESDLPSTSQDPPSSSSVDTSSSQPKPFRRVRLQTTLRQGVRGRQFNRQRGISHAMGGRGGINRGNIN
T1 sequence (P16056 25-1379 limits assumed): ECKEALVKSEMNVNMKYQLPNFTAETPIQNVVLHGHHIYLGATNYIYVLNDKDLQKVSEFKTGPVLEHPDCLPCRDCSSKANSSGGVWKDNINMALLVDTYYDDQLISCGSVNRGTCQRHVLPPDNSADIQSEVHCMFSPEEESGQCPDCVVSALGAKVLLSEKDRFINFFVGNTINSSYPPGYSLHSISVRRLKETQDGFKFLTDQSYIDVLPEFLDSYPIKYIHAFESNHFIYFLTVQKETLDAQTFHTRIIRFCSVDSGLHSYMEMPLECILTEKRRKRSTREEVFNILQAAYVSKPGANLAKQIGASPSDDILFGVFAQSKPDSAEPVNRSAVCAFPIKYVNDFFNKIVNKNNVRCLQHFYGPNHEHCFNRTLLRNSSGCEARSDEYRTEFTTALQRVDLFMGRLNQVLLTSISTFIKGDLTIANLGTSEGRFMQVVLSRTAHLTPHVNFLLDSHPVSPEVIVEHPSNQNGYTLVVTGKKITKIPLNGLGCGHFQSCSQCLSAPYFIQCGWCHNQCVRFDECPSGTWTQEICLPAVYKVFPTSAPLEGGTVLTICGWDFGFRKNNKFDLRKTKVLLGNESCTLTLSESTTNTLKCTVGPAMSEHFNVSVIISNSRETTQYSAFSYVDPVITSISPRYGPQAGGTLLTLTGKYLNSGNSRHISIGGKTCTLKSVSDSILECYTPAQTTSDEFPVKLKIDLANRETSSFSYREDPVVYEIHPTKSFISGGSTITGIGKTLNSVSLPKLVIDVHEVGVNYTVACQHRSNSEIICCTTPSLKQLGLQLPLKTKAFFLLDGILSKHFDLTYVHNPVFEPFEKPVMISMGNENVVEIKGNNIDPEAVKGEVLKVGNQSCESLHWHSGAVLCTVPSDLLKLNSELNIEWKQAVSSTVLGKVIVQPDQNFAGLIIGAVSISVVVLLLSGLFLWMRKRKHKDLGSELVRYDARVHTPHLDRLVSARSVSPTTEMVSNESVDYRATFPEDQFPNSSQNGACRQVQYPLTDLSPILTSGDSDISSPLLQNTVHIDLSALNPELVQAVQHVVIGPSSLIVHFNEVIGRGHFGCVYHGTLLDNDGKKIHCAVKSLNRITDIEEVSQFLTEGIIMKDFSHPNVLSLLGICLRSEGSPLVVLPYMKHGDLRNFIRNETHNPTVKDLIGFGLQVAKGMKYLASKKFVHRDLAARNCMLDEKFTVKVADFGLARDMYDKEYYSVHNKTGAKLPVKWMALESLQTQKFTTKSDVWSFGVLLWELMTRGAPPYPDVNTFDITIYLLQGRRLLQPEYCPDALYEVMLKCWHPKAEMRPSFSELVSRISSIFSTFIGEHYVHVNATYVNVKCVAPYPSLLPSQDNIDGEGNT
T2 sequence (P08581 whole entry): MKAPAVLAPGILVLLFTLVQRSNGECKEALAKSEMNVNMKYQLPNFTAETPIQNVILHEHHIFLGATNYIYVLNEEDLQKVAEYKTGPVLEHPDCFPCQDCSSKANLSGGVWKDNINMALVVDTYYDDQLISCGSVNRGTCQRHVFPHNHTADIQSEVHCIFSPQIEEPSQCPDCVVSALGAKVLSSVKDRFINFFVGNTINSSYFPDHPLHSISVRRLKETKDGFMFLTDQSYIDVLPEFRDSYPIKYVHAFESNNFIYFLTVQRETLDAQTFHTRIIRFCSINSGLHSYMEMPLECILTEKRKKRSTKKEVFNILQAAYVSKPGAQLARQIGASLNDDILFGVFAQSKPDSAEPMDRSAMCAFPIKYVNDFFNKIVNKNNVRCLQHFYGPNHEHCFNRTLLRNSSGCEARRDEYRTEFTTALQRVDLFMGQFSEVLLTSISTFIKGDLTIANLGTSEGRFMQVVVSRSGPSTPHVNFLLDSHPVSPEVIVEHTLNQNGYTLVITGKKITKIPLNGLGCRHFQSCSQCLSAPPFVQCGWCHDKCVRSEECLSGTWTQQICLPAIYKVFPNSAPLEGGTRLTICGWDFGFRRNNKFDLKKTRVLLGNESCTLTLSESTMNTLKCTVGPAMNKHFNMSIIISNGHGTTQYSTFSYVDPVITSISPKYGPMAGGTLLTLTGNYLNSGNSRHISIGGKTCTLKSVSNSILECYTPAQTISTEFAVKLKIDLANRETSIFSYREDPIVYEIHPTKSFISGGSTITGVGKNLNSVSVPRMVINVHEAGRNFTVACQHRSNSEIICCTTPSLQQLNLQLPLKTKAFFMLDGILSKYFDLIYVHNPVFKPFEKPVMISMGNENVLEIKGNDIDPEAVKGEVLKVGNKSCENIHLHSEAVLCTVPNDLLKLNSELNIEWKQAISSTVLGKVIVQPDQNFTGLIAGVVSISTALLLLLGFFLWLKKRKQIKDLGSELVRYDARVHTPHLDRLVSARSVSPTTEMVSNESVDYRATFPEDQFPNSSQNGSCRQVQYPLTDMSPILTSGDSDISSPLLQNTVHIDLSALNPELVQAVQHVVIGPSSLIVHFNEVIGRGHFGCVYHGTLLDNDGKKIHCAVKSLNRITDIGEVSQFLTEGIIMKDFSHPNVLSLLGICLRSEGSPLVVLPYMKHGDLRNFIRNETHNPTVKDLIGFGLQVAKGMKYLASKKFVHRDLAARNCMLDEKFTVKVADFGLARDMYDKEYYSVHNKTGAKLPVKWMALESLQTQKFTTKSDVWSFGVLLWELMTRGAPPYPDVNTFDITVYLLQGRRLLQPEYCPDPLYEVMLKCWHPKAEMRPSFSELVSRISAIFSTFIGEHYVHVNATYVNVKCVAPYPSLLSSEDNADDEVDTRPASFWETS

inhibition [4]: Active
inhibition [5]: Active
inhibition [15]: Active
inhibition [16]: 31.5%
inhibition [21]: 12.8%
half-life [22]: 1.23 h
inhibition [23]: Active
Structure (SMILES): Fc1ccc(-c2cnc3nnc(C(F)(F)c4ccc5ncccc5c4)n3n2)cc1
Ratio IC50 [1]: > 10000
Ratio IC50 [2]: 10000
inhibition in vivo at 6.25 mg/kg [3]: 56.9%
Ratio IC50 [6]: > 10000
Ratio IC50 [7]: 10000
Ratio IC50 [8]: 10000
Ratio IC50 [9]: 10000
IC50 [10]: > 10 µM
Ratio IC50 [11]: 10000
IC50 [12]: > 10 µM
Ratio IC50 [13]: 10000
selectivity ratio [14]: > 10000
Ratio IC50 [17]: 10000
Ratio IC50 [18]: 10000
Ratio IC50 [19]: > 10000
Ratio IC50 [20]: 10000
